Screening results: PubChem BioAssay, Broad Institute
Rows were chosen to be rich in hits. Some 3.5% of all compounds tested hit in one or more screens of this group.
PglD DTNB: PglD (C. jejuni) enzyme inhibition; purified PglD enzyme, DTNB colorimetric CoA detection; inhibition, % at 12.5 µM; actives 0.098% (n = 360,000); in the data active = inhibition above about 16%, passing the limit was not always enough
Ecoli rRNA inh: inhibitors of bacterial rRNA selective over humanized ribosomes; E. coli WT GFP vs humanized-ribosome RFP mutants, fluorescence, 24 h; hits give low values; DMSO median 0, no signal -100; GFP signal change (wild-type ribosome), % (no concentration beside the values); actives 1.6% (n = 350,000);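 active = significant combined selectivity score with lowered wild-type GFP, culture density cut under 30%, mutant RFP and density less affected; inactive = any of these conditions unmet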
HIV Env fusion: blocks HIV Env-driven cell-cell fusion | AID 651610 | HeLa-JRFL Env/CEM21 cell fusion, luciferase | inhibition, % at 12.3 µM | actives 1.1% (n = 360,000);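 active = mean replicate inhibition score of at least 50 and every replicate individually at or above 50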;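 note: 0% = plate neutral controls and 100% = maraviroc near 300 nM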
DENV2 CPE rescue: protects cells from dengue virus 2 cytopathic effect; DENV2-infected cells, cytopathic effect rescue, plate reader; CPE inhibition, % at 9.99 µM; actives 1.7% (n = 350,000); AID 651640; in the data active = CPE inhibition above about 20%, passing the limit was not always enough; tested in BHK-21 cells;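 note: 0% = median of neutral control wells and 100% = median of positive control wells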
PGC1a acetyl inh: lowers PGC1a acetylation signal in U2OS cells. AID 651687. actives 0.17% (n = 350,000). inhibition, % at 15.6 µM. AlphaScreen anti-acetyl-lysine; with virally co-expressed GCN5 acetyltransferase;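 active = every replicate shows inhibition of at least 40%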;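 note: 0% = neutral control wells and 100% = positive control wells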
FN deposit inh: fibronectin deposition inhibition | AH1F fibroblasts, Alexa488-fibronectin deposition fluorescence, overnight | actives 0.086% (n = 350,000) | AID 743247 | inhibition, % at 12.6 µM;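 active = mean inhibition across replicates of 30% or more, regardless of how many single replicates reach that level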;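 note: positive control wells lacked labelled fibronectin entirely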
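Measured by – fluorescence 485/525 nm · System – AH1F fibroblast monolayer, labelled fibronectin deposition · Amount – 10000 cells per well · Buffer or medium – serum-reduced DMEM (2% serum) · Doses – single dose, pinned · Also added – fluorescent fibronectin at 24 nM final · Schedule – 1 h cell attachment, overnight exposure to compound and label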
Numbers without * were called inactive; u = inconclusive; x = not tested or not shown; ! = not confirmed by another sample; [ ] = remark or other dose.

SMILES	PglD DTNB	Ecoli rRNA inh	HIV Env fusion	DENV2 CPE rescue	PGC1a acetyl inh	FN deposit inh
Cc1cc2c(NC(=O)Nc3ccc(C(C)(C)C)cc3)cccc2nn1	x	-32.5*	-12.0	-11.2	x	-15.5
CCN(CC(=O)NCc1ccc(Cl)cc1)C(=O)CSc1cc(C)ccc1C	1.9	-15.6	9.8	12.0	4.5	0.8
CCN(CC)CC(=O)Nc1sc(C)c(C)c1C(=O)c1ccc(C)cc1	3.7	-23.9*	8.3	-1.4	-1.1	13.0
C[C@H]1CN([C@@H](C)CO)C(=O)c2cc(NS(=O)(=O)c3ccc(F)cc3)ccc2O[C@H]1CN(C)C(=O)Nc1cccc2ccccc12	4.3	2.2	0.0[16.7 µM]	1.7	3.5	x
COc1ccccc1NC(=O)CCNS(=O)(=O)c1ccc2c(c1)CC(C)N2C(=O)C1CC1 (stereo not given)	-2.3	-8.2	6.2	4.4	-12.0	2.4
C=CCOC(=O)C1=C[C@H](c2coc3ccccc3c2=O)C[C@H](OCc2ccc(CO)cc2)O1	4.1	-21.0*	-12.4	5.6	-2.7	-2.6
C=CCN(CC=C)C(=O)COn1nnc2ccc(S(=O)(=O)N3CCOCC3)cc21	0.9	7.0	2.9	u	5.2	-4.2
O=S(=O)(c1cccc2cccnc12)N1CCN(Cc2ccc(OCCO)cc2)CC1	1.2	x	19.6[16.7 µM]	41.2*	6.6	x
NC(=O)C1=C[C@H](c2coc3ccccc3c2=O)C[C@H](OCCCCO)O1	-1.3	4.2	33.9	-1.8	x	33.2*
C[C@@H]1CCCCO[C@H](CN(C)Cc2ccc(C(=O)O)cc2)[C@H](C)CN([C@@H](C)CO)C(=O)c2cc(NC(=O)c3ccncc3)ccc2O1	0.7	2.7	-13.6[16.7 µM]	32.1*	-4.3	x
CCS(=O)(=O)Nc1ccc2c(c1)C(=O)N(C)C[C@H](OC)[C@@H](C)CN(C(=O)CN(C)C)[C@@H](C)CO2	1.7	2.5	x	4.9	-6.9	-15.3
CNC[C@H]1Oc2cc(C#CCC3CCCC3)ccc2S(=O)(=O)N([C@@H](C)CO)C[C@@H]1C	-2.6	0.4	18.4[16.7 µM]	5.0	-24.5	x
CCOC(=O)c1cnc2ccc(OCC)cc2c1NCc1ccccc1OC	-0.3	x	94.5*	x	x	x
O=S(=O)(c1cccc(F)c1)N1CC[C@@H]2[C@H](CO)Nc3ccc(Br)cc3[C@@H]21	-2.2	-38.6	x	-8.0	14.3	0.6
CCOc1ccc(C(=O)Nc2ccc(CN3CCOCC3)cc2)cc1Br	-3.9	7.0	-21.9	37.1*	5.6	7.3
O=S(Cc1ccc(Br)cc1)Cc1nnc(SCc2ccc(Cl)cc2)n1-c1ccccc1 (stereo not given)	2.2	x	65.4*	x	7.8	-1.3
CCOC(=O)C1CCN(C(=O)CCc2c(C)nc3cc(-c4ccccc4)nn3c2C)CC1	1.9	-7.4	-0.7	-5.2	1.0	3.5
COc1ccccc1C#Cc1ccc([C@@H]2[C@@H](C#N)N(C(=O)C3CCC3)[C@H]2CO)cc1	-0.3	-12.7	-5.8[16.7 µM]	21.5*	-12.0	-1.9
CCc1cccc2c1Sc1ccccc1CC2N1CCNCC1 (stereo not given)	x	-51.5*	23.7	-16.4	x	3.1
Cc1cc(Br)cn2c(Cc3cccc(F)c3)c(-c3ccc(Cl)cc3)nc12	0.7	-31.5*	-10.4	-12.1	8.6	3.5
C[C@@H]1CN([C@H](C)CO)C(=O)Cc2cc(NC(=O)Cn3cnnn3)ccc2O[C@H]1CN(C)C(=O)Nc1ccc(C(F)(F)F)cc1	7.8	-3.1	3.7[16.7 µM]	30.4*	-16.3	-5.2
O=C(NCc1ccccc1)[C@H]1CCCN1C(=O)[C@H]1CCCN1C(=O)c1ccc(Cl)cc1	x	9.0	19.1	44.3*	x	17.3
O=C(Nc1ccc(Br)cc1)N1CCc2ccccc2C1	1.7	-39.3*	-47.6	-2.5	-1.6	x
O=C(Nc1ccc(O)cc1)c1ccc2c(c1)C(=O)N(Cc1cccnc1)C2=O	0.9	8.4	3.5	22.4*	-2.3	1.6
N#C[C@@H]1[C@@H](c2ccccc2C2=CCCC2)[C@H](CO)N1C(=O)C1CCOCC1	x	4.2	x	0.7	-6.9	0.0
S=C(NC1CC1)N1CCCc2ccccc21	x	3.8	-0.1	53.7*	x	x
